A selection: hits, their analogues and other compounds. The true share with any hit is near 4.6%.
CHO parental Ca: counter-screen for OX1R antagonists: effect in parental CHO cells. 0.63% of 330,000 active. inhibition, % at 5.6 µM. parental CHO-K1, ATP-induced calcium, Fluo-8 fluorescence. AID 463079;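 active = inhibition above that plate's mean sample inhibition plus 3 SD, cut at about 26% in these data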;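 also: 0% = ATP-challenged DMSO wells and 100% = DMSO wells without ATP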
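Test system: parental CHO cells; detection: calcium-sensitive Fluo-8 fluorescence; evaluation: percent inhibition of calcium signal; also added: ATP as calcium-mobilizing challenge; repeats: one well per compound; control set: ATP-challenged DMSO wells low, unchallenged DMSO wells high; compound: single nominal dose of 5.6 µM per compound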
TAAR1 antagonist: antagonists of human TAAR1; Q96RJ0; CHO RD-HGA16 TAAR1, Fluo-8 calcium fluorescence, antagonist; inhibition, % at 3 µM; 1.5% of 360,000 active; AID 624466;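 active = inhibition above a per-plate cutoff, the mean inhibition of test compounds on that plate plus 3 SD, cut at about 49% in these data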;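 also: 0% = DMSO plus EC80 beta-PEA response and 100% = DMSO alone without agonist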
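Test system: RD-HGA16 CHO cells with stable hTAAR1 and Gα16 / Probe or stimulus: EC80 β-phenethylamine stimulus / Times: seeding 17-24 h prior, 75-min 37 °C, 30-min RT dye loading / Detection: Fluo-8 calcium-sensitive fluorescence / Read-out basis: % inhibition scaled between DMSO and EC80 PEA controls / Repeats: singlicate, one well per test compound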
OX1R antag-1: human HCRTR1 antagonism. O43613. CHO/OX1R cells, Fluo-8 calcium fluorescence, orexin A. inhibition, % at 5 µM. 0.43% of 330,000 active. AID 434989;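 active = inhibition above its plate's threshold, mean inhibition of all tested compounds on the plate plus 3 SD, cut at about 37% in these data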;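 also: 0% = orexin A challenge wells and 100% = SB-334867-A antagonist wells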
Target sequence (O43613 whole entry, looked up): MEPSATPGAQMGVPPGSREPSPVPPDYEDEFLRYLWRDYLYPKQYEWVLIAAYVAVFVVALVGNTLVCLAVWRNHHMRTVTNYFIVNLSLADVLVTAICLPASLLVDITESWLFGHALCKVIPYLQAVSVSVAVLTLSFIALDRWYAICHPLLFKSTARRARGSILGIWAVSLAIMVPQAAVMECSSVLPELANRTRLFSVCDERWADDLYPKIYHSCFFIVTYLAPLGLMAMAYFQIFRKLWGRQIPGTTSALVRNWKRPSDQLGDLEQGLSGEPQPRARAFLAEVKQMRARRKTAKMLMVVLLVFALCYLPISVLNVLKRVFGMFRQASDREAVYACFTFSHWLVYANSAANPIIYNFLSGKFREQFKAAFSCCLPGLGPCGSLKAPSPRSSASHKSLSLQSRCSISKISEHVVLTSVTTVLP
OX1R antag-2: blocks the human orexin 1 receptor | 1.8% of 330,000 active | inhibition, % at 6.6 µM | OX1R-expressing cells, FRET antagonist read-out | O43613; in the data active = inhibition mostly above about 38%, no sharp cut-off; inactive = mostly below about 40%;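 also: 0% = agonist challenge alone and 100% = reference antagonist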
GPR7 antagonist: blocks human GPR7 receptor signaling. P48145. GPR7-expressing cells, fluorescence antagonist assay. inhibition, % at 4.4 µM. 1.1% of 290,000 active; in the data active = inhibition above about 16%, passing the limit was not always enough;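 also: cells stimulated with the agonist NPW; 0% = agonist with vehicle and 100% = vehicle without agonist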
TAAR1 ag: agonists of human TAAR1; Q96RJ0; CHO RD-HGA16 TAAR1, Fluo-8 calcium fluorescence; vehicle wells 0%, saturating PEA agonist 100%; activation, % at 3 µM; 0.99% of 360,000 active;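 active = activation above the mean activation of all test compounds in the run plus 3 SD, cut at about 38% in these data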
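Assay system – CHO-derived RD-HGA16 cells with stable Gα16 and human TAAR1 · Compound dosing – one-point dosing at 3 µM (nominal) · Incubation – 17-24 h seeding, 75 min 37 °C dye, 30 min RT · Measured by – kinetic Fluo-8 calcium fluorescence · Control set – DMSO vehicle as 0%, PEA at EC100 as 100% · Repeats – single well for each compound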
* hit, by the source's call; x = no result shown.

SMILES	CHO parental Ca	TAAR1 antagonist	OX1R antag-1	OX1R antag-2	GPR7 antagonist	TAAR1 ag
CCOC(=O)C1=CCN(S(C)(=O)=O)C1c1ccc(Cl)cc1 (stereo not given)	x	-13	x	x	x	4
C[C@H](CO)N1C[C@H](C)[C@@H](CN(C)S(=O)(=O)c2ccc3c(c2)OCCCO3)OCc2cn(nn2)CCCC1=O	x	-8	x	x	x	1
Cc1cccc(S(=O)(=O)N2CCC[C@H]2C(=O)N2CCC[C@@H]2C(=O)NCc2ccccc2)c1	x	-8	x	x	x	2
Oc1cc(NCCN2CCOCC2)cc2cccnc12	-1	8	2	54*	x	10
COc1ccc(C(N)c2nccc3cc(OC)c(OC)cc23)cc1OC (stereo not given)	-14	x	-41	73*	-2	x
O=C(c1cccnc1)N1CCc2ccccc21	-9	12	-2	5	4	5
O=C(CN1CCN(c2ccc(F)cc2)CC1)Nc1ccccc1C(=O)NCCc1ccccc1	-24	43	-24	9	x	18
CCCNC(=O)c1noc2c1CCc1ccccc1-2	-4	9	-16	11	2	-1
Cc1ccc2nc(C(C)(C)C)c(Cc3cccc(Cl)c3)n2c1	x	-16	x	x	x	-2
COc1ccc(C(c2c(C)n(C)n(-c3ccccc3)c2=O)c2c(C)n(C)n(-c3ccccc3)c2=O)c(OC)c1OC	-13	0	-9	7	2	1
Cn1c(SCC(=O)Nc2ccccc2)nc2ccccc2c1=O	x	11	x	x	-1	3
COC(=O)C1=C(C)NC(C)=C(C(=O)OC)C(N2C(=O)CCC2=O)C1 (stereo not given)	x	-4	x	x	x	2
O=C(CNC(=O)c1ccc2c(c1)OCO2)N/N=C/c1cc(Br)ccc1O	7	0	3	48*	-9	-2
COc1ccc(-c2cn[nH]c2-c2ccc(OCc3ccccc3)cc2O)cc1	54*	10	16	8	-16	-1
CCN(C1CCCCC1)S(=O)(=O)c1ccc(S(=O)(=O)NCc2ccncc2)cc1	6	1	0	34	21*	18
Cc1ccc(N(CCCCN2C(=O)c3ccccc3C2=O)C(=O)c2cccs2)cc1	-17	49*	-24	10	-10	8
O=S(=O)(c1cccc(-c2n[nH]c(=S)n2-c2ccc(OC(F)(F)F)cc2)c1)N1CCOCC1	-6	-6	-6	9	x	8
COc1ccc(N2CCN(C(=O)c3ccc(NS(=O)(=O)c4cccc(F)c4)cc3)CC2)cc1	-7	28	-10	12	-5	9
CC(OC(=O)CCNS(=O)(=O)c1cccs1)C(=O)Nc1ccc(S(N)(=O)=O)cc1 (stereo not given)	3	-2	-2	5	x	0
CCCNC(=O)c1ccc(-c2nc3ccccc3s2)s1	-9	13	9	61*	2	2
COc1ccc(OCC2CN(C3CCCC3)S(=O)(=O)CCO2)cc1 (stereo not given)	x	11	x	x	x	0
COc1ccc(CNC(=O)c2sc(=O)n(Cc3cc(Cl)ccc3OC)c2C)cc1	x	25	x	x	x	11
COc1ccc(C(=O)NNC(=O)c2cc3cccc(OC)c3oc2=O)cc1	-5	-7	-16	50*	3	14
Cc1nc2ccccc2c2c1C(=O)N(c1ccc(C(=O)O)cc1)C2=O	14	13	-2	5	-11	2
COc1ccc(-c2cc(NC=O)c3ncc(-c4cccc(C(=O)NCCN(C)C)c4)n3c2)c(OC)c1	x	-10	x	x	x	2
SMILES	CHO parental Ca	TAAR1 antagonist	OX1R antag-1	OX1R antag-2	GPR7 antagonist	TAAR1 ag
COc1ccccc1C(=O)NC(=S)Nc1cccnc1Cl	-22	7	-9	47*	-14	-4
COc1ccc(C(=O)O)cc1S(=O)(=O)NC(C)C12CC3CC(CC(C3)C1)C2 (stereo not given)	34*	13	45*	2	x	7
CCOC(=O)N1CCN(C(=O)C[C@H]2C[C@@]3(C(=O)OC)C(=C[C@H](C(C)C)O[C@@H]3C3CC3)N(Cc3ccccc3)C2=O)CC1	x	3	x	x	x	0
Oc1ccc(CNCC2COc3ccccc3O2)cc1 (stereo not given)	-7	-1	-14	19	2	38*
CCOc1ccc(NC(=O)CCC(=O)NNC(=O)Nc2cccc(Cl)c2)cc1	-15	6	-9	5	-7	43*
Cc1cc(C(=O)COC(=O)c2ccc(N)c([N+](=O)[O-])c2)c(C)n1Cc1ccc2c(c1)OCO2	-9	1	-9	5	-5	0
COc1ccc(S(=O)(=O)Cc2ccc(C(=O)N3CCN(c4cc(Cl)ccc4C)CC3)o2)cc1	2	49*	-19	6	-11	1
C[C@H](CO)N1C[C@H](C)[C@@H](CN(C)C(=O)Cc2cccnc2)Oc2ncc(C#CCc3ccccc3)cc2C1=O	x	0	x	x	x	1
Nc1cc(S(=O)(=O)Nc2ccc(Cl)cc2)ccc1N1CCOCC1	36*	8	34	15	10	21
COC(=O)C1=C(C)N(Cc2ccccc2)C(=NCc2cc(OC)c(OC)c(OC)c2)N[C@H]1c1cccc(F)c1	-29	x	-34	25	11	x
O=C(CNC(=O)c1ccccc1Br)N/N=C\c1cc([N+](=O)[O-])cc(Br)c1O	0	-23	0	53*	0	9
CC[C@]1(C(=O)OC)[C@H]2C(=O)N(Cc3ccccc3)C(=O)[C@H]2[C@H]2CN=C(SCC3CC3)N21	-27	-6	21	19	x	2
CCOC(=O)c1c(-c2ccc(OC)cc2)nc2nonc2c1N	-7	-2	-1	27	6	2
Cc1oc2c(c1C(=O)NCc1cccnc1)C(=O)c1ccccc1C2=O	-8	x	-32	46*	-17	x
O=C(COC(=O)c1ccccc1NCc1ccco1)Nc1ccc2c(c1)OCO2	-6	13	-7	34	-7	30
O=C(CSc1nnc(CNC(=O)c2ccccc2F)o1)NCc1ccccc1	-4	3	-27	7	-20	5
COc1ccc(CCNC(=O)COC(=O)/C=C/c2ccc3c(c2)OCO3)cc1	32*	7	-21	20	x	8
CN(C)c1ccc(NC(=S)Nc2ccc3c(c2)c(=O)n(C)n3-c2ccc(C(C)(C)C)cc2)cc1	x	-13	x	x	x	-1
Cc1ccc(S(=O)(=O)N(C)c2ccc(OCC(=O)Nc3nc4ccccc4s3)cc2)cc1	15	7	2	57*	-3	2
CC1CCC(C(C)C)C(OC(=O)Cn2c(-c3ccc(Cl)cc3)[n+](C)c3ccccc32)C1 (stereo not given)	25	-5	4	9	60*	2
